Results taken from ChEMBL document CHEMBL4699653, “Hydroxamate-Based Selective Macrophage Elastase (MMP-12) Inhibitors and Radiotracers for Molecular Imaging” (J Med Chem, 2020).
pKi: −log10 of the molar value. Active and inactive are the calls of the source. The calls are words filed in the database; no cut-off is given here.

How the values were obtained:
[1] = target: Matrix metalloproteinase-9 (Homo sapiens, UniProt P14780); experiment: Inhibition of human recombinant MMP9 using Mca-Lys-Pro-Leu-Gly-Leu-Dpa-Ala-Arg-NH2 substrate by spectrophotometry
Summary of the method: (§1)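 Fluorogenic cleavage kinetics with 0.2–0.5 nM recombinant human MMP in 50 mM Tris/HCl pH 6.8 with 10 mM CaCl2 at 25 °C. […] Fluorescence is monitored. Ki is derived by the Horovitz–Levitski method, as the mean ± SD of three experiments.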

Matrilysin = target: T1, Matrilysin (Homo sapiens, UniProt P09237); experiment: Inhibition of human recombinant MMP7 using Mca-Lys-Pro-Leu-Gly-Leu-Dpa-Ala-Arg-NH2 substrate by spectrophotometry; summary of the method: as §1
T1 sequence (P09237 whole entry): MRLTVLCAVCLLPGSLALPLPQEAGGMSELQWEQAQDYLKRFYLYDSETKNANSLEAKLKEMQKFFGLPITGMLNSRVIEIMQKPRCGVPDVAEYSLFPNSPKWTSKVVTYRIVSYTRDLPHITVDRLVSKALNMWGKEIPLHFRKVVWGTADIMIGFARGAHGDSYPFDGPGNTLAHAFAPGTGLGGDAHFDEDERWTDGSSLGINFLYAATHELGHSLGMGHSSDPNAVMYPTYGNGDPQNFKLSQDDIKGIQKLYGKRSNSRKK

[2] = target: Macrophage metalloelastase (Mus musculus) (UniProt P34960); experiment: Inhibition of mouse recombinant MMP12 using Mca-Lys-Pro-Leu-Gly-Leu-Dpa-Ala-Arg-NH2 substrate by spectrophotometry
Collagenase 3 = Collagenase 3 (Homo sapiens, UniProt P45452); experiment: Inhibition of human recombinant MMP13 using Mca-Lys-Pro-Leu-Gly-Leu-Dpa-Ala-Arg-NH2 substrate by spectrophotometry; summary of the method: as §1
[3] = target: Macrophage metalloelastase (Homo sapiens, UniProt P39900); experiment: Inhibition of human recombinant MMP12 using Mca-Lys-Pro-Leu-Gly-Leu-Dpa-Ala-Arg-NH2 substrate by spectrophotometry; summary of the method: as §1
[4] = target: 72 kDa type IV collagenase (Homo sapiens, UniProt P08253); experiment: Inhibition of human recombinant MMP2 using Mca-Lys-Pro-Leu-Gly-Leu-Dpa-Ala-Arg-NH2 substrate by spectrophotometry; summary of the method: as §1
Homo sapiens [5] = species on record: Homo sapiens; experiment: Selectivity index, ratio of Ki for inhibition of human recombinant MMP9 for Ki for inhibition of human recombinant MMP12
Homo sapiens [6] = species on record: Homo sapiens; experiment: Selectivity index, ratio of Ki for inhibition of human recombinant MMP7 for Ki for inhibition of human recombinant MMP12
Homo sapiens [7] = species on record: Homo sapiens; experiment: Selectivity index, ratio of Ki for inhibition of human recombinant MMP13 for Ki for inhibition of human recombinant MMP12

Chain of Matrix metalloproteinase-9 (P14780 whole entry): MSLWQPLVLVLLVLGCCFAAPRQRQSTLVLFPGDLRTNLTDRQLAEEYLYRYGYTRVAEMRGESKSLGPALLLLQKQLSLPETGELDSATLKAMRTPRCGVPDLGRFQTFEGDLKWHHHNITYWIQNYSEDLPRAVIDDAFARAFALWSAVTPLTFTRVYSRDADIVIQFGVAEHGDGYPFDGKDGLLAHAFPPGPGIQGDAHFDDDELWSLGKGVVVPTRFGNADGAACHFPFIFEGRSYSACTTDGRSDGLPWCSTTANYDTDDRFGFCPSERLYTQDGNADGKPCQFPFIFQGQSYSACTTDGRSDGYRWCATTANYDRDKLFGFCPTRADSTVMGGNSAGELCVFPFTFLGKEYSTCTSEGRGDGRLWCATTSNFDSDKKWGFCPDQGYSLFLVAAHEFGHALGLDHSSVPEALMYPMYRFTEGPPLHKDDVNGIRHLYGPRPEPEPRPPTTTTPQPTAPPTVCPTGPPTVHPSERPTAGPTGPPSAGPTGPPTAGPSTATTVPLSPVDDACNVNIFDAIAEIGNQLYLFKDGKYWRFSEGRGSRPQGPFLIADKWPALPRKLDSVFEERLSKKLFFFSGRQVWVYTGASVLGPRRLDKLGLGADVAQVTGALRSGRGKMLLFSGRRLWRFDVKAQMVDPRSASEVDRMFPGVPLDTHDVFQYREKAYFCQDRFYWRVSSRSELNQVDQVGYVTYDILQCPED
Chain of Macrophage metalloelastase (Mus musculus) (P34960 110-473 limits assumed): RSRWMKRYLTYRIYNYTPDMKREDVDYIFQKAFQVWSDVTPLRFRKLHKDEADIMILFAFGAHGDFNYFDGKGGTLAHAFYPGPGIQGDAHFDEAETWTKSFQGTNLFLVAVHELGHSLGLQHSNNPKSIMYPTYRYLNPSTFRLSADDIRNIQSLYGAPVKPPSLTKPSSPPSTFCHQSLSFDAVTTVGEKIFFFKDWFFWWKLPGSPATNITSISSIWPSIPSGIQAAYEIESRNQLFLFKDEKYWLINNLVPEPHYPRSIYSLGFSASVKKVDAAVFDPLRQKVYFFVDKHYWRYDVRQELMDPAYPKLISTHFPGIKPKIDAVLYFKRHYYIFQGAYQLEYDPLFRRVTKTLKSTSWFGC
Chain of 72 kDa type IV collagenase (P08253 whole entry): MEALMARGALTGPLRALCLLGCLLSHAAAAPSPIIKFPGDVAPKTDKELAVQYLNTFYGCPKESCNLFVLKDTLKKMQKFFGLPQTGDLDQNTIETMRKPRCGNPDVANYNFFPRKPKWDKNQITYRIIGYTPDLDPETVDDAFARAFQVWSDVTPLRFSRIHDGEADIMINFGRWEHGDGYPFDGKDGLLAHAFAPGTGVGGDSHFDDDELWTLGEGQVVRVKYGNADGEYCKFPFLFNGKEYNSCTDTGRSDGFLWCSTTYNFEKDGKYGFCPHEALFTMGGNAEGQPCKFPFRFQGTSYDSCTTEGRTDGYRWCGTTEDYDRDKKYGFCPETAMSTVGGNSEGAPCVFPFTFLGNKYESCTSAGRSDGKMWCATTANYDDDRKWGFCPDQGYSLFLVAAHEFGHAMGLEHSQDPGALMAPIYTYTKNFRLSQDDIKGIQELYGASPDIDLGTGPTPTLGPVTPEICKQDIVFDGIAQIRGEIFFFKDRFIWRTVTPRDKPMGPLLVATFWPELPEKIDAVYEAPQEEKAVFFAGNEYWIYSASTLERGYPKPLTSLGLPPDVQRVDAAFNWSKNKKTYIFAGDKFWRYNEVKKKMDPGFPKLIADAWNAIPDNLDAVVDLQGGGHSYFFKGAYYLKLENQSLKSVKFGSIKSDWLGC
Chain of Macrophage metalloelastase (P39900 whole entry): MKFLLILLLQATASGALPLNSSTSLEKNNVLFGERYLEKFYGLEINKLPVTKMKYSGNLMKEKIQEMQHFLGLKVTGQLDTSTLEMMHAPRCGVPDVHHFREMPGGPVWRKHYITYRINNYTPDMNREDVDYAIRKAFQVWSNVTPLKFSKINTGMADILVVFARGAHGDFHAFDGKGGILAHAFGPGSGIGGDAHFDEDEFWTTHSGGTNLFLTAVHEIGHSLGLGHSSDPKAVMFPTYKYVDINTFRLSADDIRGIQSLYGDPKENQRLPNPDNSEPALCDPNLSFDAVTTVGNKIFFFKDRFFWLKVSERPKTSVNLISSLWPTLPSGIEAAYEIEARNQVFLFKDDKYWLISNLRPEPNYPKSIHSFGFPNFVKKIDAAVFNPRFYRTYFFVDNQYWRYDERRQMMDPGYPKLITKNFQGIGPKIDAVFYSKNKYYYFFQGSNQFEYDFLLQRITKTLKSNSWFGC

Compound: CC(C)C[C@H]1C(=O)N[C@H](C(=O)O)Cc2ccc(cc2)OCCC[C@@H]1C(=O)NO
- pKi [1]: 5.96
- pKi (Matrilysin): 7.41
- inhibition (qualitative) [2]: Active
- pKi (Collagenase 3): 7.51
- pKi [3]: 8.96
- pKi [4]: 6.52

Compound: CC(C)C[C@H](CC(=O)NO)C(=O)N[C@@H](Cc1ccc(OCCNC(=O)c2ccc(NN)nc2)cc1)C(=O)O
- pKi [1]: 6.81
- pKi (Matrilysin): < 5.30
- Ratio Ki (Homo sapiens [5]): 17
- inhibition (qualitative) [2]: Active
- pKi (Collagenase 3): < 5.30
- pKi [3]: 8.05
- pKi [4]: < 5.30

Compound: CC(C)C[C@H](CC(=O)NO)C(=O)N[C@@H](Cc1ccccc1)C(=O)N[C@@H](CCC(=O)O)C(=O)NCCNC(=O)c1ccc(NN)nc1
- pKi [1]: 5.88
- pKi (Matrilysin): 6.21
- inhibition (qualitative) [2]: Active
- pKi (Collagenase 3): 7.11
- pKi [3]: 8.12
- pKi [4]: 6.65

Compound: CC(C)C[C@H]1C(=O)N[C@H](C(=O)N[C@@H](CCC(=O)O)C(=O)O)Cc2ccc(cc2)OCCC[C@@H]1C(=O)NO
- pKi [1]: 5.68
- Ratio Ki (Homo sapiens [6]): 12
- pKi (Matrilysin): 7.84
- inhibition (qualitative) [2]: Active
- pKi (Collagenase 3): 7.05
- Ratio Ki (Homo sapiens [7]): 74
- pKi [3]: 8.92
- pKi [4]: 6.40

Compound: CC(C)C[C@H](CC(=O)NO)C(=O)N[C@@H](Cc1ccccc1)C(=O)O
- pKi [1]: 6.90
- pKi (Matrilysin): 6.49
- inhibition (qualitative) [2]: Active
- pKi (Collagenase 3): 7.09
- pKi [3]: 7.93
- pKi [4]: 6.79

Compound: CNC(=O)[C@H](CCCNC(=N)N)NC(=O)[C@@H]1Cc2ccc(cc2)OCCC[C@H](C(=O)NO)[C@@H](CC(C)C)C(=O)N1
- inhibition (qualitative) [2]: Active
